Reference: publication PMC12541585 (Acta Pharmaceutica Sinica. B, 2025)

Tested on: MDA-MB-231 xenograft
Assay: MDA-MB-231 xenograft model
Assay type: in vivo, BALB/c nude mice
Settings: immunohistochemical staining of MDA-MB-231 tumors, vs control group
Method in brief: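 Female nude mice received 5×10^6 MDA-MB-231 cells in 100 μL Matrigel/PBS (1:1) subcutaneously into the right flank. At ≥80 mm³, mice were randomised into five groups, each dosed intraperitoneally every three days: test compound at 0.1, 0.5 or 1 mg/kg, paclitaxel 4 mg/kg, or PBS. Excised tumour sections were stained with anti-CXCR4 (1:100, 4 °C overnight), then HRP secondary (30 min) and DAB.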

CC(=O)O[C@H]1C(=O)[C@@]2(C)[C@H]([C@H](OC(=O)c3ccccc3)[C@]3(O)C[C@H](OC(=O)[C@H](O)[C@@H](NC(=O)c4ccccc4)c4ccccc4)C(C)=C1C3(C)C)[C@]1(OC(C)=O)CO[C@@H]1C[C@@H]2O [PTX, Paclitaxel]
proportion of CXCR4-positive cells in tumor tissue: little effect
